Measurements taken from ChEMBL document CHEMBL1154716, “Synthesis of some new S-triazine based chalcones and their derivatives as potent antimicrobial agents” (2010).
≈ marks a conversion by molar mass, not a printed value. Calls of active or inactive are those of the source. The rule behind the calls is not given here.

What was measured:
Bacillus cereus [1] = assay: Antimicrobial activity against Bacillus cereus at 10 ug/disk after 24 hrs by disk diffusion assay; type: functional
In short: (§1)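 Disc diffusion on 4 mm filter discs. Bacteria are grown overnight in LB at 28 C, then adjusted in saline to 1.0 × 10^5 cfu/ml. The suspension is mixed into top agar over peptone agar plates. Plates are incubated 24 h at 28 C, and growth-inhibition zone diameter is measured. Streptomycin and ampicillin controls are applied from a 1 mg/ml stock. Tests are done in duplicate.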

Micrococcus flavus [2] = assay: Antimicrobial activity against Micrococcus flavus at 10 ug/disk after 24 hrs by disk diffusion assay; type: functional; conditions: read-out: IZ; in short: as §1
Staphylococcus aureus [3] = assay: Antimicrobial activity against Staphylococcus aureus at 10 ug/disk after 24 hrs by disk diffusion assay; type: functional; in short: as §1
Escherichia coli [4] = assay: Antimicrobial activity against Escherichia coli at 10 ug/disk after 24 hrs by disk diffusion assay; type: functional; conditions: read-out: IZ; in short: as §1
Pseudomonas aeruginosa [5] = assay: Antimicrobial activity against Pseudomonas aeruginosa at 10 ug/disk after 24 hrs by disk diffusion assay; type: functional; in short: as §1
Enterobacter cloacae [6] = assay: Antimicrobial activity against Enterobacter cloacae at 10 ug/disk after 24 hrs by disk diffusion assay; type: functional; in short: as §1
Salmonella typhimurium [7] = assay: Antimicrobial activity against Salmonella Typhimurium at 10 ug/disk after 24 hrs by disk diffusion assay; type: functional, organism-based; conditions: Salmonella enterica subsp. enterica serovar Typhimurium; in short: as §1
Listeria monocytogenes [8] = assay: Antimicrobial activity against Listeria monocytogenes at 10 ug/disk after 24 hrs by disk diffusion assay; type: functional; in short: as §1
Bacillus cereus [9] = assay: Antimicrobial activity against Bacillus cereus at 1 umol/disk after 24 hrs by disk diffusion assay; type: functional; in short: as §1
Micrococcus flavus [10] = assay: Antimicrobial activity against Micrococcus flavus at 1 umol/disk after 24 hrs by disk diffusion assay; type: functional; in short: as §1
Staphylococcus aureus [11] = assay: Antimicrobial activity against Staphylococcus aureus at 1 umol/disk after 24 hrs by disk diffusion assay; type: functional; in short: as §1
Escherichia coli [12] = assay: Antimicrobial activity against Escherichia coli at 1 umol/disk after 24 hrs by disk diffusion assay; type: functional; in short: as §1
Pseudomonas aeruginosa [13] = assay: Antimicrobial activity against Pseudomonas aeruginosa at 1 umol/disk after 24 hrs by disk diffusion assay; type: functional; in short: as §1
Enterobacter cloacae [14] = assay: Antimicrobial activity against Enterobacter cloacae at 1 umol/disk after 24 hrs by disk diffusion assay; type: functional; in short: as §1
Salmonella typhimurium [15] = assay: Antimicrobial activity against Salmonella Typhimurium at 1 umol/disk after 24 hrs by disk diffusion assay; type: functional, organism-based; conditions: Salmonella enterica subsp. enterica serovar Typhimurium; in short: as §1
Bacillus cereus [16] = assay: Antimicrobial activity against Bacillus cereus at 1 umol/spot after 18 hrs by TLC-bioautographic method; type: functional
In short: (§2)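 TLC bioautography. Samples are spotted on silica gel TLC plates, then sprayed with bacteria (1.0 × 10^5 cfu/ml) in tryptic soy broth. Plates are incubated 18 h at 37 C and sprayed with 3% aqueous p-iodonitrotetrazolium violet. After a further 3 h, growth is stopped with 70% EtOH. White zones on a pink background are scored as inhibition-zone diameter with standard errors.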

Micrococcus flavus [17] = assay: Antimicrobial activity against Micrococcus flavus at 1 umol/spot after 18 hrs by TLC-bioautographic method; type: functional; in short: as §2
Staphylococcus aureus [18] = assay: Antimicrobial activity against Staphylococcus aureus at 1 umol/spot after 18 hrs by TLC-bioautographic method; type: functional; in short: as §2
Escherichia coli [19] = assay: Antimicrobial activity against Escherichia coli at 1 umol/spot after 18 hrs by TLC-bioautographic method; type: functional; in short: as §2
Pseudomonas aeruginosa [20] = assay: Antimicrobial activity against Pseudomonas aeruginosa at 1 umol/spot after 18 hrs by TLC-bioautographic method; type: functional; in short: as §2
Enterobacter cloacae [21] = assay: Antimicrobial activity against Enterobacter cloacae at 1 umol/spot after 18 hrs by TLC-bioautographic method; type: functional; in short: as §2
Salmonella typhimurium [22] = assay: Antimicrobial activity against Salmonella Typhimurium at 1 umol/spot after 18 hrs by TLC-bioautographic method; type: functional, Salmonella enterica subsp. enterica serovar Typhimurium; in short: as §2
Listeria monocytogenes [23] = assay: Antimicrobial activity against Listeria monocytogenes at 1 umol/spot after 18 hrs by TLC-bioautographic method; type: functional; in short: as §2
Bacillus cereus [24] = assay: Antimicrobial activity against Bacillus cereus after 24 hrs by microdilution technique; type: functional
In short: (§3)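 Broth microdilution in LB medium. Inoculum is 1.0 × 10^4 cfu per well, from a saline-adjusted suspension of 1.0 × 10^5 cfu/ml. Compounds are dissolved in DMSO. Incubated 24 h at 28 C. MIC is the lowest concentration with no visible growth under a binocular microscope. MBC is read by subculture into fresh broth for 72 h, with no growth taken as 99.5% kill. OD is read at 655 nm.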

Micrococcus flavus [25] = assay: Antimicrobial activity against Micrococcus flavus after 24 hrs by microdilution technique; type: functional; in short: as §3
Staphylococcus aureus [26] = assay: Antimicrobial activity against Staphylococcus aureus after 24 hrs by microdilution technique; type: functional; in short: as §3
Escherichia coli [27] = assay: Antimicrobial activity against Escherichia coli after 24 hrs by microdilution technique; type: functional; in short: as §3
Pseudomonas aeruginosa [28] = assay: Antimicrobial activity against Pseudomonas aeruginosa after 24 hrs by microdilution technique; type: functional; in short: as §3
Enterobacter cloacae [29] = assay: Antimicrobial activity against Enterobacter cloacae after 24 hrs by microdilution technique; type: functional; in short: as §3
Salmonella typhimurium [30] = assay: Antimicrobial activity against Salmonella Typhimurium after 24 hrs by microdilution technique; type: functional, Salmonella enterica subsp. enterica serovar Typhimurium; conditions: Salmonella enterica; in short: as §3
Listeria monocytogenes [31] = assay: Antimicrobial activity against Listeria monocytogenes after 24 hrs by microdilution technique; type: functional; in short: as §3
Listeria monocytogenes [32] = assay: Antimicrobial activity against Listeria monocytogenes at 1 umol/disk after 24 hrs by disk diffusion assay; type: functional; in short: as §1

| SMILES | inhibition zone (IZ) (Bacillus cereus [1]) | zone of inhibition at 10 µg/disc (Micrococcus flavus [2]) | inhibition zone (IZ) (Staphylococcus aureus [3]) | zone of inhibition at 10 µg/disc (Escherichia coli [4]) | inhibition zone (IZ) (Enterobacter cloacae [6]) | inhibition zone (IZ) (Salmonella typhimurium [7]) | inhibition zone (IZ) (Bacillus cereus [9]) | inhibition zone (IZ) (Micrococcus flavus [10]) | inhibition zone (IZ) (Staphylococcus aureus [11]) | inhibition zone (IZ) (Escherichia coli [12]) | inhibition zone (IZ) (Enterobacter cloacae [14]) | inhibition zone (IZ) (Salmonella typhimurium [15]) | inhibition zone (IZ) (Bacillus cereus [16]) | inhibition zone (IZ) (Micrococcus flavus [17]) | inhibition zone (IZ) (Staphylococcus aureus [18]) | inhibition zone (IZ) (Escherichia coli [19]) | inhibition zone (IZ) (Pseudomonas aeruginosa [20]) | inhibition zone (IZ) (Enterobacter cloacae [21]) | inhibition zone (IZ) (Listeria monocytogenes [23]) | MBC (Bacillus cereus [24]) | other results |
| --- | --- | --- | --- | --- | --- | --- | --- | --- | --- | --- | --- | --- | --- | --- | --- | --- | --- | --- | --- | --- | --- |
| COc1ccccc1-c1cc(-c2ccc(Nc3nc(Nc4ccccc4)nc(Nc4ccccc4)n3)cc2)nc(N)c1C#N | inactive | 10 mm | inactive | 7 mm | inactive | inactive | inactive | 0.06 millimeter | inactive | 0.04 millimeter | inactive | inactive | inactive | 0.06 millimeter | inactive | inactive | inactive | 0.08 millimeter | 0.09 millimeter | 173 µM (≈ 99.9 µg/mL) | inhibition zone (IZ) (Pseudomonas aeruginosa [5]): inactive; zone of inhibition at 10 µg/disc (Listeria monocytogenes [8]; read-out: IZ): 6 mm; inhibition zone (IZ) (Pseudomonas aeruginosa [13]): inactive; inhibition zone (IZ) (Salmonella typhimurium [22]): 0.07 millimeter; MIC (Bacillus cereus [24]): 86.5 µM (≈ 50 µg/mL); MBC (Micrococcus flavus [25]): 173 µM (≈ 99.9 µg/mL); MIC (Micrococcus flavus [25]): 86.5 µM (≈ 50 µg/mL); MBC (Staphylococcus aureus [26]): 346 µM (≈ 200 µg/mL); MIC (Staphylococcus aureus [26]): 173 µM (≈ 99.9 µg/mL); MBC (Escherichia coli [27]): 346 µM (≈ 200 µg/mL); MIC (Escherichia coli [27]): 173 µM (≈ 99.9 µg/mL); MBC (Pseudomonas aeruginosa [28]): 692 µM (≈ 400 µg/mL); MIC (Pseudomonas aeruginosa [28]): 346 µM (≈ 200 µg/mL); MBC (Enterobacter cloacae [29]): 346 µM (≈ 200 µg/mL); MIC (Enterobacter cloacae [29]): 173 µM (≈ 99.9 µg/mL); MBC (Salmonella typhimurium [30]): 346 µM (≈ 200 µg/mL); MIC (Salmonella typhimurium [30]): 173 µM (≈ 99.9 µg/mL); MBC (Listeria monocytogenes [31]): 692 µM (≈ 400 µg/mL); MIC (Listeria monocytogenes [31]): 346 µM (≈ 200 µg/mL) |
| O=C(/C=C/c1ccco1)c1ccc(Nc2nc(Nc3ccccc3)nc(Nc3ccccc3)n2)cc1 | inactive | 8 mm | inactive | 8 mm | inactive | inactive | inactive | 0.04 millimeter | inactive | 0.04 millimeter | inactive | inactive | 0.07 millimeter | 0.07 millimeter | 0.08 millimeter | 0.08 millimeter | inactive | 0.08 millimeter | 0.08 millimeter | 422 µM (≈ 200 µg/mL) | zone of inhibition at 10 µg/disc (Pseudomonas aeruginosa [5]; read-out: IZ): 6 mm; inhibition zone (IZ) (Listeria monocytogenes [8]): inactive; inhibition zone (IZ) (Listeria monocytogenes [32]): inactive; inhibition zone (IZ) (Salmonella typhimurium [22]; Salmonella enterica subsp. enterica serovar Typhimurium): inactive; MIC (Bacillus cereus [24]): 211 µM (≈ 100 µg/mL); MBC (Micrococcus flavus [25]): 844 µM (≈ 400 µg/mL); MIC (Micrococcus flavus [25]): 422 µM (≈ 200 µg/mL); MBC (Staphylococcus aureus [26]): 844 µM (≈ 400 µg/mL); MIC (Staphylococcus aureus [26]): 422 µM (≈ 200 µg/mL); MBC (Escherichia coli [27]): 422 µM (≈ 200 µg/mL); MIC (Escherichia coli [27]): 211 µM (≈ 100 µg/mL); MBC (Pseudomonas aeruginosa [28]): 422 µM (≈ 200 µg/mL); MIC (Pseudomonas aeruginosa [28]): 211 µM (≈ 100 µg/mL); MBC (Enterobacter cloacae [29]): 422 µM (≈ 200 µg/mL); MIC (Enterobacter cloacae [29]): 211 µM (≈ 100 µg/mL); MBC (Salmonella typhimurium [30]): 422 µM (≈ 200 µg/mL); MIC (Salmonella typhimurium [30]): 211 µM (≈ 100 µg/mL); MBC (Listeria monocytogenes [31]): 844 µM (≈ 400 µg/mL); MIC (Listeria monocytogenes [31]): 422 µM (≈ 200 µg/mL) |
